Measured values taken from publication PMC2812024 (Journal of medicinal chemistry, 2008).
Read-outs that look alike come from different tables or passages of the source. Where a SMILES comes first, the peptide text is derived from it. [ ]: non-standard residue; d: D form. The star is where a group is joined. Dmt = Cc1cc(O)cc(C)c1C[C@H](N)C(=O)O; Tic = O=C(O)[C@@H]1Cc2ccccc2CN1; NHBn = c1ccc(CN*)cc1

Key:
μ-opioid receptor [1] = target: T1, μ-opioid receptor (Cavia porcellus, UniProt P97266); experiment: Electrically stimulated guinea-pig ileum; design: species or system guinea pigs
T1 sequence (P97266 whole entry, looked up): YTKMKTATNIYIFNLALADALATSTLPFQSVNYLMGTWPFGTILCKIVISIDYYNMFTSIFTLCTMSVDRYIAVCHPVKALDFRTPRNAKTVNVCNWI

[2] = Enzymatic degradation in brain homogenate; type: in vitro ADME; conditions: 2 h, preliminary
mice [3] = experiment: Behavioural observation after icv injection; type: in vivo
mice [4] = experiment: Tail-flick test after icv injection; type: in vivo, Swiss-Webster mice
In short: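 Radiant heat on the dorsal tail surface of male Swiss-Webster mice (20–25 g), with latency to tail removal timed. Baseline 2–3 sec, cutoff 8 sec. Readings start 10 min after icv test compound (5 μL saline at bregma) and repeat every 10 min.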

mice [5] = experiment: Hot-plate test after icv injection; type: in vivo, Swiss-Webster mice
In short: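 Male Swiss-Webster mice (20–25 g); test compound in saline, 5 μL icv at bregma (needle 2.3–3 mm deep), placement checked after sacrifice. Latency to jump, lick or shake hind paws on a 55 °C plate at 10 min post-injection, then every 10 min; baseline 5–10 sec, cutoff 30 sec.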

[6] = Enzymatic degradation in plasma; type: in vitro ADME; conditions: 4 h, preliminary
μ-opioid receptor [7] = target: T1, μ-opioid receptor; conditions: read-out: GPI IC50; μ agonism; ref Balboni et al.[5]; cited from earlier work
μ-opioid receptors = μ-opioid receptors (Rattus norvegicus, UniProt P33535); conditions: read-out: Receptor affinity Ki^μ; reference compounds; ref Balboni et al.[5]; cited from earlier work
μ-opioid receptors, sequence (P33535 whole entry): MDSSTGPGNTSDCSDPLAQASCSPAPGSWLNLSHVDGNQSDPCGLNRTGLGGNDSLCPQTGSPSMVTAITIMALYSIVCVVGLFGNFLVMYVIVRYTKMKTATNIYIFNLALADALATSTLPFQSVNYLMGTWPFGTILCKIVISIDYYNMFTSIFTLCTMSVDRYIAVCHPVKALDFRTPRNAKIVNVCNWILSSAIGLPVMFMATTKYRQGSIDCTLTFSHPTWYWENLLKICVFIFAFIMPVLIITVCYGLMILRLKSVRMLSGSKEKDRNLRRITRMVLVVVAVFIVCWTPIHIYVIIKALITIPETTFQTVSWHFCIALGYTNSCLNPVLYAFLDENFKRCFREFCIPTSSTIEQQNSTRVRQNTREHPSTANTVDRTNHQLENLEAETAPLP

δ-opioid receptors = δ-opioid receptors (Rattus norvegicus, UniProt P33533); conditions: ref Balboni et al.[5], cited from earlier work; for Ki: read-out: Receptor affinity Ki^δ, reference compounds
δ-opioid receptors, sequence (P33533 whole entry): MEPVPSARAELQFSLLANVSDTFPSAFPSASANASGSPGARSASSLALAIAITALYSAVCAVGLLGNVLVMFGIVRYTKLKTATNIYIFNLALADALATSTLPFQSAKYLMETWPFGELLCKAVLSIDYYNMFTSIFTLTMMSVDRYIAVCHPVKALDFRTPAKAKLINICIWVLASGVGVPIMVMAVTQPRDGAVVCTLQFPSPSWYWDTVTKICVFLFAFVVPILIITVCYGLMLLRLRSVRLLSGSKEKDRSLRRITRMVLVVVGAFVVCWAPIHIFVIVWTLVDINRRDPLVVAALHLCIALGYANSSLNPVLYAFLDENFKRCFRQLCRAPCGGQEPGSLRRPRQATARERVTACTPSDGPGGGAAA

δ-opioid receptor [8] = target: T2, δ-opioid receptor (Mus musculus, UniProt P32300); conditions: ref Balboni et al.[5], cited from earlier work
T2 sequence (P32300 whole entry): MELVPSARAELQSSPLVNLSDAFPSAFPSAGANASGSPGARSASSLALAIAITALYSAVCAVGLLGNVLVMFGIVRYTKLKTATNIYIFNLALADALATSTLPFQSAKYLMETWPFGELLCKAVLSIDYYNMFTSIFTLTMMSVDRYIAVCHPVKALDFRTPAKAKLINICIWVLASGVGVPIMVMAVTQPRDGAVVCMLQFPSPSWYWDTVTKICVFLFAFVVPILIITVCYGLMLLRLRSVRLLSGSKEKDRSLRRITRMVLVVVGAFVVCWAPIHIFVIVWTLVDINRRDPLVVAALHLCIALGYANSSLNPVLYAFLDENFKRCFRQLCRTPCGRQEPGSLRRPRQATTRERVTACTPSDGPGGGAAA

δ-opioid receptor [9] = target: T2, δ-opioid receptor; experiment: Electrically stimulated mouse vas deferens; conditions: MVD
[10] = 10 μg/mouse icv, sc naltrindole 3 mg/kg, naloxone 10 mg/kg 20 min before

Cc1cc(O)cc(C)c1C[C@H](N)C(=O)N1Cc2ccccc2C[C@H]1C(=O)N[C@H](CC(=O)O)c1nc2ccccc2n1C [Compound 11, H-Dmt-Tic-NH-(R)CH(CH2-COOH)-Bid(N^1-Me)]
IC50 (μ-opioid receptor [1]): > 10000 nM

Cc1cc(O)cc(C)c1C[C@H](N)C(=O)N1Cc2ccccc2C[C@H]1C(=O)N[C@@H](CC(=O)O)c1nc2ccccc2n1C [Compound 10, H-Dmt-Tic-NH-(S)CH(CH2-COOH)-Bid(N^1-Me)]
Stability to enzymic degradation [2]: fully stable | Convulsions (mice [3]; highest doses): convulsions | Behavioural effects in mice (mice [3]; same dose): sedated, quiet, easily handled, and moving slowly if at all | Reversal of analgesia by naltrindole and naloxone, tail-flick test (mice [4]; [10]): reversed | Analgesic effect, tail-flick test (mice [4]; icv injection, mice, Figure 1): dose dependent analgesic effect | Reversal of analgesia by naltrindole and naloxone, hot-plate test (mice [5]; [10]): not in the hot-plate test | Analgesic effect, hot-plate test (mice [5]; icv injection, mice, Figure 1): dose dependent analgesic effect | μ agonism relative to 4 (μ-opioid receptor [1]; GPI): 1.7 fold | Stability to enzymic degradation [6]: fully stable

H-Dmt-Tic-Gly-NH-Ph [Compound 1]
IC50 (μ-opioid receptor [7]): 2.57 nM | Ki (μ-opioid receptors): 0.16 nM | Ki (δ-opioid receptors): 0.042 nM | Selectivity Ki^μ/Ki^δ (δ-opioid receptors): 4 | IC50 (δ-opioid receptor [8]; read-out: MVD IC50, δ agonism): 3.02 nM

H-Dmt-Tic-Gly-NH-Bzl [Compound 2]
IC50 (μ-opioid receptor [7]): 2.69 nM | Ki (μ-opioid receptors): 0.16 nM | Ki (δ-opioid receptors): 0.031 nM | Selectivity Ki^μ/Ki^δ (δ-opioid receptors): 5 | MVD pA2 (δ-opioid receptor [8]; δ antagonism): 9.25

Cc1cc(O)cc(C)c1C[C@H](N)C(=O)N1Cc2ccccc2C[C@H]1C(=O)N[C@H](CC(=O)O)C(=O)N(C)c1ccccc1 [Compound 9, H-Dmt-Tic-D-Asp-N(Me)-Ph]
IC50 (μ-opioid receptor [1]): > 10000 nM

Cc1cc(O)cc(C)c1C[C@H](N)C(=O)N1Cc2ccccc2C[C@H]1C(=O)N[C@@H](CC(=O)O)C(=O)N(C)c1ccccc1 [Compound 8, H-Dmt-Tic-Asp-N(Me)-Ph]
IC50 (μ-opioid receptor [1]): > 10000 nM

Cc1cc(O)cc(C)c1C[C@H](N)C(=O)N1Cc2ccccc2C[C@H]1C(=O)N[C@@H](CC(=O)O)C(=O)NCc1ccccc1 [Compound 13, H-Dmt-Tic-Asp-NH-Bzl] (H-[Dmt]-[Tic]-Asp-NHBn)
δ antagonist activity, lower than 2 (δ-opioid receptor [9]): 5 fold
